# Measured values of several laboratories.
# Each line is one published result; the experiments were not run side by side.
# Target: Phosphatidylinositol 4,5-bisphosphate 3-kinase catalytic subunit beta isoform (PIK3CB, Homo sapiens, UniProt P42338)
Structure (SMILES),assay,system,conditions,endpoint,value
COc1cc(-c2cc(-c3ccc(N4CCNCC4)cc3)cnc2C)cc(OC)c1OC,"enzyme activity, inhibitor",,1 µM,inhibition,6%
COc1cccc2c(NCc3ccccc3)nc(-n3c(N)nc4ccccc43)nc12,"target engagement in cells, inhibitor, chemoproteomics",,20 mM,inhibition,5.6%
CNc1cc(Oc2cc(C(=O)Nc3cc(N4CCN(C)CC4)cc(C(F)(F)F)c3)ccc2C)ncn1,"target engagement in cells, inhibitor, chemoproteomics",Huh-7,1 µM,inhibition,-11.6%
O=C(N1CCS(=O)(=O)CC1)N1C[C@H](c2ccc(OC(F)(F)F)cc2)C[C@H](c2nc(C3CC3)no2)C1,"cell-free assay, competition with immobilised ligand",,1 µM,remaining binding,66%
Nc1ncnc2occ(-c3ccc(NC(=O)Nc4cc(C(F)(F)F)ccc4F)cc3)c12,"cell-free assay, inhibitor",,20 µM,remaining signal,86%
CCOCCn1cc(C(=O)Nc2ccc(-n3nc(-c4cccnc4)cc3C(F)(F)F)cn2)ccc1=O,"cell-free assay, competition with immobilised ligand",,1 µM,remaining binding,82%
CS(=O)(=O)Nc1cc(-c2ccc3ncnc(Nc4ccc(F)c(Cl)c4)c3c2)cnc1Cl,"enzyme activity, inhibitor, FRET",,10 µM,inhibition,90 to 100%
CCCCNc1ncc2c(-c3ccc(F)cc3)nn(C[C@H]3CC[C@H](N)CC3)c2n1,"target engagement in cells, inhibitor, chemoproteomics",,20 mM,inhibition,16.7%
Cc1ccc(C(=O)Nc2ccc(CN3CCN(C)CC3)c(C(F)(F)F)c2)cc1C#Cc1cnc2cccnn12,"enzyme activity, inhibitor",,23.5 nM,remaining activity,99%
